Measured values: PubChem BioAssay AID504383 (The Scripps Research Institute Molecular Screening Center, 2011)
In all, about 2,500 compounds went through this assay and about 1,200 (48%) were called active. So high a share suggests a set chosen from earlier hits. Some of the results follow. A number with no mark means an inactive call.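 How the source made its calls: active means mean activation above the low control average plus 3 SD, as set in the primary screen (cut at about 12% in these data); inactive means the rest.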

What follows are compounds tested against Troponin I, cardiac muscle (Homo sapiens) + Troponin T, cardiac muscle (Homo sapiens) + Troponin C, slow skeletal and cardiac muscles (Homo sapiens) (UniProt P19429+P45379+P63316) (assay: calcium sensitizers of cardiac thin filaments – biochemical, IANBD-TnC fluorescence, triplicate, confirmation (AID 504383;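 further: 0% = DMSO at 0.472 mM calcium and 100% = DMSO at 2.9 mM calcium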)). Conditions: IANBD-labeled cardiac RTF, Ca2+ sensitivity fluorescence; at 7.2 µM; stronger effect = higher value; scaled from EC20 to saturating calcium; tested at EC20 calcium, 0.472 mM.
Procedure, shortened: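 Assay system: labelled regulated thin filaments / Timing: 15 min at 25 °C / Detection: fluorescence intensity of labelled filaments / Measure: fluorescence gain scaled between EC20 and EC100 calcium controls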

SMILES	activation
O=C1NC(=S)/C(=C\c2ccc(-c3ccccc3Cl)o2)S1	14.2% (active)
O=C(NC(=S)Nc1ccc2oc(=O)ccc2c1)c1ccco1	90.7% (active)
COc1ccc2[nH]c(C(=O)N3CCC(Cc4ccccc4)CC3)cc2c1	13.6% (active)
CC1(OC(=O)CCc2ccccc2)C(=O)C=C2C=C(c3ccc(C#N)cc3)N(C3CCCC3)C=C2C1=O (configuration not stated)	5.7%
CC(=O)Oc1ccc(N2C(=O)C3C(C2=O)C(C(=O)c2ccc(Cl)cc2)N2CCCC32)cc1 (configuration not stated)	77.4% (active)
CN1CCC/C1=C1/C(=O)N(c2ccccc2)N=C1NC(=O)Nc1cccc(Cl)c1	-1.33%
CCNc1cccc2c1C(=O)N(C)C2=O	1.44%
COc1ccc(CC(=O)NCc2csc(-c3cccs3)n2)cc1OC	5.67%
O=C(c1ccc(Nc2cccc(C(F)(F)F)c2)nc1)N1CCCC1	168% (active)
CCOc1ccc(N=C2NC(=O)S/C2=C\c2ccc(N(C)C)cc2)cc1	5340% (active)
CCOC(=O)C(C)Sc1nnc(Cc2cc(=O)[nH]c(=O)[nH]2)n1-c1ccc(Cl)cc1 (configuration not stated)	10.2%
O=C(NCC(=O)N1CCN(c2ncccn2)CC1)c1ccccc1OC(F)F	0.94%
CC1=C(C(=O)N(C)C)C(c2ccc(C)s2)NC(=S)N1 (configuration not stated)	0.74%
Cc1ccc(-n2nnnc2C(=Cc2ccc(N(C)C)cc2)c2nnnn2-c2ccc(C)cc2)cc1	14.4% (active)
COc1ccc(N=C(N)N=C(N)N)c(OC)c1	7.88%
O=C1CC(c2ccccc2)=NN1c1ccc([N+](=O)[O-])cc1	10.7%
Cc1ccc2[nH]cc(/C=C/c3cc[n+](C)cc3)c2c1	6.68%
N#C/C(=C/c1ccc(N2CCOCC2)o1)C(=O)Nc1ccccc1	2.26%
Cc1ccc(-c2nn(-c3ccccc3)cc2/C=C2\SC(=S)N(CCCCCC(=O)O)C2=O)o1	23.1% (active)
CC[C@@]1(O)C(=O)OCc2c1cc1n(c2=O)Cc2cc3c(CN(C)C)c(O)ccc3nc2-1	22.4% (active)
O=C1NC(=NCc2ccccc2)S/C1=C\c1ccccc1	50.1% (active)
O=C(NN1C(=O)/C(=C/c2ccc(O)cc2)SC1=S)c1ccccc1O	9.61%
COc1ccc(N2CCN(C(=O)Cn3nnc(-c4ccccc4N)n3)CC2)cc1	46.5% (active)
CN1C(=O)/C(=C/C=C2\SCCN2C)OC1=S	31.5% (active)

SMILES	activation
Cc1ccc(-n2c(C)cc(C(=O)COC(=O)c3ccc[nH]c3=O)c2C)cc1	6.02%
CCCCc1ccc(NC(=O)N2CCNC(=O)C2CC(=O)Nc2ccsc2C(=O)OC)cc1 (configuration not stated)	5.97%
CC1(C)CC(=O)C=C(Nc2ccccc2N)C1	31.4% (active)
COc1cc2c(cc1OC)CN(Cc1cc(=O)oc3cc(C)c(C)cc13)CC2	-0.4%
CCOc1ccc2ccccc2c1CNCCN1CCOCC1	27% (active)
COc1ccccc1Nc1nc(N2CCOCC2)nc(N2CCOCC2)n1	7.77%
Cc1ccc(C)c(C2=NNC(=O)CC2)c1	2.35%
O=C(Nc1ccccc1N1CCOCC1)C1CCN(S(=O)(=O)c2ccccc2F)CC1	3.08%
CSc1nnc(-c2ccc(S(=O)(=O)N3CCCC3)cc2)n1C	-0.41%
O=c1c2ccccc2cnn1Cc1n[nH]c(=S)n1-c1ccccc1Cl	16.3% (active)
COC(=O)C[n+]1cccc2ccccc21	212% (active)
Cc1ccsc1C1NC(=O)c2c(sc3c2CCN(C)C3)N1 (configuration not stated)	63.1% (active)
COC(=O)c1ccc(CSc2nnc(NCc3ccccc3)s2)o1	17.8% (active)
OCCc1c[nH]c2ccccc12	6.66%
CN1CCCN(Cc2cccc3ccccc23)CC1	9.8%
CCCN1C(=O)/C(=C/c2ccc(N3CCCC3)c(C)c2)NC1=S	8.1%
COc1ccc(NC(=O)CS(=O)(=O)c2cccc(Cl)c2)cc1	6.14%
C[C@@H](C(=O)N1CCNCC1)n1cc(CCCN=C(N)N)nn1	107% (active)
CC(C(=O)O)N1C(=O)/C(=C/c2cccn2C)SC1=S (configuration not stated)	23.1% (active)
Fc1ccc(C2=CC(c3ccc(Br)o3)n3ncnc3N2)cc1 (configuration not stated)	5.63%
O=C(O)C1CCC(CNCc2ccccc2Cl)CC1 (configuration not stated)	10.5%
CCCc1cc(=O)[nH]c(SCC)n1	11.7% (active)
CCN(CC)c1ccc(NC(=S)Nc2ccc(F)cc2)cc1	5.29%
